This note sets out measurements from ChEMBL document CHEMBL1142328, “Imidazolidines as new anti-Trypanosoma cruzi agents: biological evaluation and structure-activity relationships” (Bioorg Med Chem, 2008).

Active and inactive are the calls of the source. The rule behind the calls is not given here.

Experiment [1] concerns Trypanosoma cruzi. The experiment in a line: Growth inhibition of Trypanosoma cruzi epimastigotes Tulahuen 2 at 25 uM. The experiment is classed as functional. As to conditions: for inhibition of growth at 25 µM: read-out: GI. An outline of the steps:
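Epimastigotes in BHI-Tryptose + 5% FBS at 28 °C, inoculated at 1×10^6 cells/mL from 10-day stationary culture. Drug tested at 25 μM from DMSO stock (final DMSO ≤0.4%; 0.4% DMSO control). Inhibition % = {1 − [(Ap − A0p)/(Ac − A0c)]}×100 using A600 at day 0 and day 5. Means of three experiments.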

In experiment [2] the test system is Trypanosoma cruzi. The experiment in a line: Growth inhibition of Trypanosoma cruzi epimastigotes Tulahuen 2. Type of experiment: functional, organism-based. An outline of the steps: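 Epimastigotes grown axenically at 28 °C in BHI-Tryptose with 5% FBS. Stationary-phase (10-day) cells inoculated at 1×10^6 cells/mL into medium with drug (DMSO stock, final DMSO ≤0.4%; 0.4% DMSO control). Growth followed by A600 daily. IC50 = concentration reducing the day-5 absorbance ratio vs control to 50%, over increasing concentrations. Means of three experiments.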

In experiment [3] the test system is Trypanosoma cruzi. The experiment in a line: Increase in lactose metabolite excretion in cell free medium of Trypanosoma cruzi Y relative to control. As to conditions: in the assay text read “lactate” for “lactose”. Type of experiment: functional, organism-based. An outline of the steps: (§1)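 Parasites treated with compound for 2 days. 5 mL of culture centrifuged at 1500g, 10 min, 4 °C. Parasite-free supernatant stored at −20 °C, then analysed by 1H NMR. Metabolite signals confirmed by spiking and by a 4 µg/mL standard in phosphate buffer pH 7.4. Increase expressed as % relative to untreated cells.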

Experiment [4] relates to Trypanosoma cruzi. The experiment in a line: Increase in alanine metabolite excretion in cell free medium of Trypanosoma cruzi Y relative to control. The experiment is classed as functional, organism-based. An outline of the steps:
as §1

Experiment [5] deals with Trypanosoma cruzi. The experiment in a line: Increase in acetate metabolite excretion in cell free medium of Trypanosoma cruzi Y relative to control. Type of experiment: functional, organism-based. The procedure, abridged: as §1
Experiment [6] concerns Trypanosoma cruzi. Description: Increase in glycine metabolite excretion in cell free medium of Trypanosoma cruzi Y relative to control. The experiment is classed as functional, organism-based. An outline of the steps:
as §1

Consider `Clc1ccc(CN2CCN(Cc3ccc(Cl)cc3)C2c2ccco2)cc1`, for which the inhibition of growth at 25 µM in the experiment with Trypanosoma cruzi [1] is 89.4%. The IC50 (in general, the concentration that inhibits the measured activity by half) with Trypanosoma cruzi [2] is 4.3 µM.
As to `O=[N+]([O-])c1ccc(N2CCN(CN3CCN(c4ccc([N+](=O)[O-])cc4)C3)C2)cc1`, the inhibition of growth at 25 µM with Trypanosoma cruzi [1] was found to be 0%.
On to `COc1ccc(CN2CCN(Cc3ccc(OC)cc3)C2c2ccc(Cl)cc2)cc1`, for which, in the experiment with Trypanosoma cruzi [1], the inhibition of growth at 25 µM is 100%. For the same compound, the IC50 in the experiment on Trypanosoma cruzi [2] came to 14.9 µM.
`Clc1ccc(CN2CCN(Cc3ccc(Cl)cc3)C2c2ccc(Cl)c(Cl)c2)cc1`: the inhibition of growth at 25 µM with Trypanosoma cruzi [1] was 92%. The compound also gave an IC50 in the experiment with Trypanosoma cruzi [2] of 9 µM.
As for `COc1ccc(N2CCN(CN3CCN(c4ccc(OC)cc4)C3)C2)cc1`, the inhibition of growth at 25 µM in the experiment with Trypanosoma cruzi [1] is 0%.
For the compound `COc1ccc(CN2CCN(Cc3ccc(OC)cc3)C2C)cc1`, the inhibition of growth at 25 µM with Trypanosoma cruzi [1] amounted to 40%. Besides, the IC50 in the experiment with Trypanosoma cruzi [2] came to 37 µM.
As to `Clc1ccc(CN2CCN(Cc3ccc(Cl)c(Cl)c3)C2c2ccccc2)cc1Cl`, the inhibition of growth at 25 µM with Trypanosoma cruzi [1] came to 100%. The compound also yielded an IC50 in the experiment with Trypanosoma cruzi [2] of 6.4 µM.
For the compound `Clc1ccc(CN2CCN(Cc3ccc(Cl)cc3)C2c2ccccc2)cc1`, the inhibition of growth at 25 µM in the experiment on Trypanosoma cruzi [1] is 94.5%. In addition, the IC50 in the experiment on Trypanosoma cruzi [2] is 5 µM.
For `Clc1ccc(CN2CCN(Cc3ccc(Cl)cc3)C2/C=C/c2ccccc2)cc1` the same measures were 100% and 10.2 µM.
For the compound `Cc1ccc(N2CCN(CN3CCN(c4ccc(C)cc4)C3)C2)cc1`, the inhibition of growth at 25 µM in the experiment on Trypanosoma cruzi [1] amounted to 0%.
On to `COc1ccc(CN2CCN(Cc3ccc(OC)cc3)C2c2ccc(Cl)c(Cl)c2)cc1`, for which the inhibition of growth at 25 µM in the experiment with Trypanosoma cruzi [1] was found to be 91%. In the experiment on Trypanosoma cruzi [2], this compound had a concentration for half-maximal inhibition (IC50) of 16 µM.
In the case of `Oc1ccccc1CN1CCN(Cc2ccccc2O)C1c1ccccc1`, the inhibition of growth at 25 µM with Trypanosoma cruzi [1] turned out to be 4.8%.
As for `Oc1ccccc1CNCCNCc1ccccc1O`, the result in the experiment with Trypanosoma cruzi [1] was inactive.
Consider `Clc1ccc(CN2CCN(Cc3ccc(Cl)cc3)C2c2cccc(Cl)c2)cc1`, for which the inhibition of growth at 25 µM in the experiment on Trypanosoma cruzi [1] is 100%. This compound registered an IC50 in the experiment on Trypanosoma cruzi [2] of 4.7 µM.
For `Clc1ccc(CN2CCN(Cc3ccc(Cl)cc3)C2)cc1` the same measures were 100% and 10.3 µM.
In the case of `c1ccc(CN2CCN(Cc3ccccc3)C2c2ccccc2)cc1`, in the experiment with Trypanosoma cruzi [1], the inhibition of growth at 25 µM came to 63%.
Regarding `Oc1ccccc1C1N(Cc2ccc(Cl)cc2)CCN1Cc1ccc(Cl)cc1`, in the experiment on Trypanosoma cruzi [1], the inhibition of growth at 25 µM turned out to be 86.8%. This compound gave an IC50 with Trypanosoma cruzi [2] of 4.3 µM.
For `COc1ccc(CN2CCN(Cc3ccc(OC)cc3)C2c2ccccc2Cl)cc1`, in that order: 49% and 25.3 µM.
For `COc1ccc(CN2CCN(Cc3ccc(OC)cc3)C2c2ccccc2)cc1`, in that order: 75.3% and 1.1 µM.
For the compound `Clc1cccc(CN2CCN(Cc3cccc(Cl)c3)C2)c1`, in the experiment on Trypanosoma cruzi [1], the inhibition of growth at 25 µM came to 100%. This compound displayed an IC50 in the experiment with Trypanosoma cruzi [2] of 9.7 µM.
As to `CC1N(c2ccccc2)CCN1c1ccccc1`, the inhibition of growth at 25 µM in the experiment on Trypanosoma cruzi [1] came to 12.4%.
Still for that read-out and setting: for `Clc1ccc(N2CCN(CN3CCN(c4ccc(Cl)cc4)C3)C2)cc1` the value was 0%.
Same read-out and setting: with `Clc1ccc(CN2CCN(Cc3ccc(Cl)c(Cl)c3)C2c2ccc(Cl)c(Cl)c2)cc1Cl` the figure was 30%; with `Clc1ccc(N2CCN(Cc3ccccc3)C2)cc1`, 64.7%; with `c1ccc(C2N(c3ccccc3)CCN2c2ccccc2)cc1`, 39.6%.
With `Clc1cccc(CN2CCN(Cc3cccc(Cl)c3)C2c2ccccc2)c1`, the inhibition of growth at 25 µM in the experiment on Trypanosoma cruzi [1] stood at 100%. In the experiment on Trypanosoma cruzi [2], this compound gave an IC50 of 14.7 µM.
For `Clc1ccc(C2N(Cc3ccccc3)CCN2Cc2ccccc2)cc1`, in that order: 60% and 23.5 µM.
`COc1ccc(CN2CCN(Cc3ccc(OC)cc3)C2c2cccc([N+](=O)[O-])c2)cc1`: the inhibition of growth at 25 µM with Trypanosoma cruzi [1] was 93%. In the experiment on Trypanosoma cruzi [2], half-maximal inhibition (IC50) required 23 µM.
Compound `COc1ccc(CNCCNCc2ccc(OC)cc2)cc1` gave an IC50 in the experiment on Trypanosoma cruzi [2] of 16.2 µM.
Turning to `Cc1ccc(N2CCN(Cc3ccccc3)C2c2ccccc2)cc1` (stereo unspecified), in the experiment on Trypanosoma cruzi [1], the inhibition of growth at 25 µM was 46%.
For `COc1ccc(CN2CCN(Cc3ccc(OC)cc3)C2c2ccc([N+](=O)[O-])cc2)cc1`, in the experiment with Trypanosoma cruzi [1], the inhibition of growth at 25 µM amounted to 83%. The same compound showed an IC50 with Trypanosoma cruzi [2] of 16.5 µM.
Turning to `O=[N+]([O-])c1ccc(C2N(Cc3ccc(Cl)cc3)CCN2Cc2ccc(Cl)cc2)cc1`, the inhibition of growth at 25 µM in the experiment with Trypanosoma cruzi [1] is 100%. In addition, 14.5 µM corresponded to half-maximal inhibition in the experiment with Trypanosoma cruzi [2] (IC50).
Consider `Clc1cccc(N2CCN(CN3CCN(c4cccc(Cl)c4)C3)C2)c1`, for which, in the experiment with Trypanosoma cruzi [1], the inhibition of growth at 25 µM is 8%.
Take `Cc1ccc(N2CCN(Cc3ccccc3)C2)cc1`: in the experiment with Trypanosoma cruzi [1], the inhibition of growth at 25 µM turned out to be 44.2%.
For `Clc1ccc(CN2CCN(Cc3ccc(Cl)cc3)C2c2ccccc2Cl)cc1`, the inhibition of growth at 25 µM in the experiment on Trypanosoma cruzi [1] is 100%. Also, the IC50 with Trypanosoma cruzi [2] is 11 µM.
With `CC1CS(=O)(=O)CCN1/N=C/c1ccc([N+](=O)[O-])o1` (stereo unspecified) [NIFURTIMOX], in the experiment with Trypanosoma cruzi [1], the inhibition of growth at 25 µM was determined as 100%.
Regarding `c1ccc(N2CCN(CN3CCN(c4ccccc4)C3)C2)cc1`, the inhibition of growth at 25 µM in the experiment on Trypanosoma cruzi [1] worked out at 0%.
Turning to `Cc1ccc(CN2CCN(Cc3ccc(C)cc3)C2c2cccc(Cl)c2)cc1`, the inhibition of growth at 25 µM in the experiment with Trypanosoma cruzi [1] was 99%. The compound further gave an IC50 in the experiment with Trypanosoma cruzi [2] of 13.4 µM.
Consider `Clc1ccc(C2N(Cc3ccc(Cl)c(Cl)c3)CCN2Cc2ccc(Cl)c(Cl)c2)cc1`, for which, in the experiment with Trypanosoma cruzi [1], the inhibition of growth at 25 µM is 50%. This compound returned an IC50 in the experiment with Trypanosoma cruzi [2] of 25 µM.
Turning to `Oc1cccc(C2N(Cc3ccc(Cl)cc3)CCN2Cc2ccc(Cl)cc2)c1`, in the experiment on Trypanosoma cruzi [1], the inhibition of growth at 25 µM was 97.4%. The IC50 in the experiment with Trypanosoma cruzi [2] was 4.6 µM. In addition, the Activity with Trypanosoma cruzi [3] is 30%; in the experiment with Trypanosoma cruzi [4], 40%; in the experiment on Trypanosoma cruzi [5], 60%; in the experiment on Trypanosoma cruzi [6], 60%.
Take `Clc1ccc(CN2CCN(Cc3ccc(Cl)c(Cl)c3)C2c2ccco2)cc1Cl`: the inhibition of growth at 25 µM in the experiment with Trypanosoma cruzi [1] was determined as 93.9%. For the same compound, the midpoint of inhibition in the experiment on Trypanosoma cruzi [2], the IC50, lay at 4.1 µM. For the same compound, the Activity worked out at 10% with Trypanosoma cruzi [3], 30% with Trypanosoma cruzi [4], 10% with Trypanosoma cruzi [5] and 15% with Trypanosoma cruzi [6].
Regarding `COc1ccc(C2N(Cc3ccc(Cl)cc3)CCN2Cc2ccc(Cl)cc2)cc1`, in the experiment with Trypanosoma cruzi [1], the inhibition of growth at 25 µM came out at 100%. In the experiment with Trypanosoma cruzi [2], the IC50 came out at 5 µM.
For `Cc1ccc(CN2CCN(Cc3ccc(C)cc3)C2c2ccccc2)cc1`, the inhibition of growth at 25 µM in the experiment with Trypanosoma cruzi [1] was 100%. For the same compound, the IC50 in the experiment with Trypanosoma cruzi [2] is 12.5 µM.
As to `Cc1ccc(N2CCN(C)C2c2ccccc2)cc1` (stereo unspecified), in the experiment on Trypanosoma cruzi [1], the inhibition of growth at 25 µM is 8.9%.
On the same count and under the same terms, with `Brc1ccc(N2CCN(CN3CCN(c4ccc(Br)cc4)C3)C2)cc1` the figure was 0%.
Turning to `Clc1ccc(CN2CCN(Cc3ccc(Cl)cc3)C2c2ccc(Cl)cc2)cc1`, the inhibition of growth at 25 µM with Trypanosoma cruzi [1] worked out at 100%. For the same compound, in the experiment with Trypanosoma cruzi [2], half-maximal inhibition (IC50) required 8.9 µM.
For the compound `Clc1ccc(CNCCNCc2ccc(Cl)cc2)cc1`, in the experiment on Trypanosoma cruzi [2], the IC50 turned out to be 2 µM. That is a single-digit micromolar value.
As to `COc1ccc(CN2CCN(Cc3ccc(OC)cc3)C2c2cccc(Cl)c2)cc1`, the inhibition of growth at 25 µM in the experiment with Trypanosoma cruzi [1] amounted to 95%. Also, inhibition in the experiment on Trypanosoma cruzi [2] was half-maximal at 14 µM (IC50).
As to `c1ccc(CN2CCN(c3ccccc3)C2)cc1`, the inhibition of growth at 25 µM in the experiment on Trypanosoma cruzi [1] was 17.2%.
As to `COc1ccc(CN2CCN(Cc3ccc(OC)cc3)C2/C=C/c2ccccc2)cc1`, in the experiment on Trypanosoma cruzi [1], the inhibition of growth at 25 µM was determined as 98.6%. This compound also registered an IC50 in the experiment on Trypanosoma cruzi [2] of 10 µM.
As for `Clc1ccc(N2CCN(Cc3ccccc3)C2c2ccccc2)cc1` (stereo unspecified), the inhibition of growth at 25 µM in the experiment on Trypanosoma cruzi [1] came out at 70.4%.
In the case of `Clc1ccc(CN2CCN(Cc3ccc(Cl)c(Cl)c3)C2)cc1Cl`, the inhibition of growth at 25 µM in the experiment on Trypanosoma cruzi [1] came to 100%. In the experiment on Trypanosoma cruzi [2], this compound came in with an IC50 of 15.1 µM.
Take `c1ccc(CN2CCN(c3ccccc3)C2c2ccccc2)cc1` (stereo unspecified): the inhibition of growth at 25 µM in the experiment with Trypanosoma cruzi [1] was 45.1%.
Take `Cc1ccc(CN2CCN(Cc3ccc(C)cc3)C2c2ccc(Cl)cc2)cc1`: the inhibition of growth at 25 µM with Trypanosoma cruzi [1] came to 100%. For the same compound, in the experiment with Trypanosoma cruzi [2], half-maximal inhibition (IC50) was put at 9 µM.
For the compound `CN1CCN(c2ccccc2)C1c1ccccc1` (stereo unspecified), the inhibition of growth at 25 µM in the experiment on Trypanosoma cruzi [1] turned out to be 0%.
Still for that read-out and setting: with `Brc1cccc(N2CCN(CN3CCN(c4cccc(Br)c4)C3)C2)c1` the figure was 10.8%; with `c1ccc(N2CCN(c3ccccc3)C2)cc1`, 12.3%.
